The values that follow come from ChEMBL document CHEMBL4118021, “Studies of TAK1-centered polypharmacology with novel covalent TAK1 inhibitors” (Bioorg Med Chem, 2017).

The target of experiment [1] is Mast/stem cell growth factor receptor Kit (Homo sapiens) (UniProt P10721). The experiment is described as follows: Inhibition of human KIT (571 to 952 residues) expressed in bacterial expression system assessed as enzyme activity at 10 uM by KINOMEScan assay relative to control. Set-up: scale not given: the % may be the effect or the level left. The method, boiled down: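 In vitro ATP-site competition binding assay across a panel of 456 kinases, with compound tested at 1 and 10 μM.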

Experiment [2] concerns the target T-complex protein 1 subunit epsilon (Homo sapiens) (UniProt P48643). The experiment can be described thus: Binding affinity to CCT5 in human NCI-H23 cells at 1 uM by mass spectrometry based pull down assay. The class given is cell-based.
Experiment [3] addresses Aldehyde dehydrogenase family 3 member A2 (Homo sapiens) (UniProt P51648). The experiment is described as follows: Binding affinity to ALDH3A2 in human NCI-H23 cells at 1 uM by mass spectrometry based pull down assay. Type of experiment: cell-based.
The target in experiment [4] is T1, 80S Ribosome (Homo sapiens) (UniProt P08865+P42677+P62753+P15880+P23396+P61247+P62701+P22090+P46782+P62081+P62241+P46781+P46783+P62280+P25398+P62277+P62263+P62841+P62244+P62249+P08708+P62269+P39019+P60866+P63220+P62266+P62847+P62851+P62854+P62979+P62857+P62273+P62861+P39023+P36578+P46777+Q02878+P18124+P62424+P62917+P32969+P27635+P62906+P62913+P30050+P26373+P40429+P50914+P61313+P18621+Q07020+Q02543+P84098+P46778+P35268+P62829+P62750+P83731+P61254+P61353+P46776+P46779+P47914+P62888+P62899+P62910+P49207+P42766+P18077+Q9Y3U8+P83881+P61927+P61513+P63173+P62891+P62945+P05388+P05386). The experiment can be described thus: Binding affinity to RPS26 in human NCI-H23 cells at 1 uM by mass spectrometry based pull down assay. Type of experiment: cell-based.

The target of experiment [5] is Protein NipSnap homolog 1 (Homo sapiens) (UniProt Q9BPW8). The experiment is described as follows: Binding affinity to NIPSNAP1 in human NCI-H23 cells at 1 uM by mass spectrometry based pull down assay. The class given is cell-based.
Experiment [6] concerns the target Phospholipid hydroperoxide glutathione peroxidase GPX4 (Homo sapiens) (UniProt P36969). The experiment is described as follows: Binding affinity to GPX4 in human NCI-H23 cells at 1 uM by mass spectrometry based pull down assay. Type of experiment: cell-based.
The target in experiment [7] is Leucine-rich repeat-containing protein 15 (Homo sapiens) (UniProt Q8TF66). The experiment can be described thus: Binding affinity to LRRC15 in human NCI-H23 cells at 1 uM by mass spectrometry based pull down assay. The class given is cell-based.
In experiment [8] the target is Actin-related protein 2/3 complex subunit 5 (Homo sapiens) (UniProt O15511). The experiment is described as follows: Binding affinity to ARPC5 in human NCI-H23 cells at 1 uM by mass spectrometry based pull down assay. Type of experiment: cell-based.
Experiment [9] addresses Prefoldin subunit 2 (Homo sapiens) (UniProt Q9UHV9). The experiment is described as follows: Binding affinity to PFDN2 in human NCI-H23 cells at 1 uM by mass spectrometry based pull down assay. Type of experiment: cell-based.
Experiment [10] addresses Methylosome protein WDR77 (Homo sapiens) (UniProt Q9BQA1). The experiment can be described thus: Binding affinity to WDR77 in human NCI-H23 cells at 1 uM by mass spectrometry based pull down assay. Type of experiment: cell-based.
In experiment [11] the target is Trifunctional purine biosynthetic protein adenosine-3 (Homo sapiens) (UniProt P22102). The experiment is described as follows: Binding affinity to GART in human NCI-H23 cells at 1 uM by mass spectrometry based pull down assay. Type of experiment: cell-based.
Experiment [12] addresses E3 ubiquitin-protein ligase UBR4 (Homo sapiens) (UniProt Q5T4S7). The experiment can be described thus: Binding affinity to UBR4 in human NCI-H358 cells at 1 uM by mass spectrometry based pull down assay. The class given is cell-based.
Experiment [13] concerns the target T1, 80S Ribosome (Homo sapiens). The experiment can be described thus: Binding affinity to RPL10 in human NCI-H358 cells at 1 uM by mass spectrometry based pull down assay. The class given is cell-based.
Experiment [14] concerns the target Phosphoinositide 3-kinase regulatory subunit 4 (Homo sapiens) (UniProt Q99570). The experiment is described as follows: Binding affinity to PIK3R4 in human NCI-H358 cells at 1 uM by mass spectrometry based pull down assay. Type of experiment: cell-based.
Experiment [15] addresses RuvB-like 1 (Homo sapiens) (UniProt Q9Y265). The experiment is described as follows: Binding affinity to RUVBL1 in human NCI-H358 cells at 1 uM by mass spectrometry based pull down assay. Type of experiment: cell-based.
The target of experiment [16] is Monofunctional C1-tetrahydrofolate synthase, mitochondrial (Homo sapiens) (UniProt Q6UB35). The experiment is described as follows: Binding affinity to MTHFD1L in human NCI-H358 cells at 1 uM by mass spectrometry based pull down assay. The class given is cell-based.
The next experiment concerns the target Beclin-1 (Homo sapiens) (UniProt Q14457). The experiment can be described thus: Binding affinity to BECN1 in human NCI-H358 cells at 1 uM by mass spectrometry based pull down assay. Type of experiment: cell-based.
Experiment [17] addresses Phosphatidylinositol 3-kinase catalytic subunit type 3 (Homo sapiens) (UniProt Q8NEB9). The experiment can be described thus: Binding affinity to PIK3C3 in human NCI-H358 cells at 1 uM by mass spectrometry based pull down assay. The class given is cell-based.
In experiment [18] the target is Thioredoxin-related transmembrane protein 1 (Homo sapiens) (UniProt Q9H3N1). The experiment can be described thus: Binding affinity to TMX1 in human NCI-H358 cells at 1 uM by mass spectrometry based pull down assay. Type of experiment: cell-based.
The target of experiment [19] is T2, Aurora kinase A (Homo sapiens) (UniProt O14965).
T2 sequence (whole entry): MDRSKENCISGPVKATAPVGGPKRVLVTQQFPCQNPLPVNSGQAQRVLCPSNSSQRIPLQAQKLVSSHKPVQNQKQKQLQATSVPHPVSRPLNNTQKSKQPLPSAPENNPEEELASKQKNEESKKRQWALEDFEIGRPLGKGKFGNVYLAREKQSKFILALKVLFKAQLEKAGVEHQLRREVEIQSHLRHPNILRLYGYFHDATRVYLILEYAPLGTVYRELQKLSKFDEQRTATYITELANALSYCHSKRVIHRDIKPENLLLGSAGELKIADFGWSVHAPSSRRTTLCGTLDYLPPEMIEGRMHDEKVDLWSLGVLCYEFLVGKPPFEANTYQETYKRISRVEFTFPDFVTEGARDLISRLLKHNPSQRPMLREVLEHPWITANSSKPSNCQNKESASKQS
The experiment can be described thus: Binding affinity to AURKA in human NCI-H358 cells at 1 uM by mass spectrometry based pull down assay. Type of experiment: cell-based.

Experiment [20] deals with Transcription intermediary factor 1-beta (Homo sapiens) (UniProt Q13263). The experiment is described as follows: Binding affinity to TRIM28 in human NCI-H358 cells at 1 uM by mass spectrometry based pull down assay. The class given is cell-based.

Calls of active or inactive are those of the source. The rule behind the calls is not given here.

Chain of Monofunctional C1-tetrahydrofolate synthase, mitochondrial (Homo sapiens) (Q6UB35 whole entry): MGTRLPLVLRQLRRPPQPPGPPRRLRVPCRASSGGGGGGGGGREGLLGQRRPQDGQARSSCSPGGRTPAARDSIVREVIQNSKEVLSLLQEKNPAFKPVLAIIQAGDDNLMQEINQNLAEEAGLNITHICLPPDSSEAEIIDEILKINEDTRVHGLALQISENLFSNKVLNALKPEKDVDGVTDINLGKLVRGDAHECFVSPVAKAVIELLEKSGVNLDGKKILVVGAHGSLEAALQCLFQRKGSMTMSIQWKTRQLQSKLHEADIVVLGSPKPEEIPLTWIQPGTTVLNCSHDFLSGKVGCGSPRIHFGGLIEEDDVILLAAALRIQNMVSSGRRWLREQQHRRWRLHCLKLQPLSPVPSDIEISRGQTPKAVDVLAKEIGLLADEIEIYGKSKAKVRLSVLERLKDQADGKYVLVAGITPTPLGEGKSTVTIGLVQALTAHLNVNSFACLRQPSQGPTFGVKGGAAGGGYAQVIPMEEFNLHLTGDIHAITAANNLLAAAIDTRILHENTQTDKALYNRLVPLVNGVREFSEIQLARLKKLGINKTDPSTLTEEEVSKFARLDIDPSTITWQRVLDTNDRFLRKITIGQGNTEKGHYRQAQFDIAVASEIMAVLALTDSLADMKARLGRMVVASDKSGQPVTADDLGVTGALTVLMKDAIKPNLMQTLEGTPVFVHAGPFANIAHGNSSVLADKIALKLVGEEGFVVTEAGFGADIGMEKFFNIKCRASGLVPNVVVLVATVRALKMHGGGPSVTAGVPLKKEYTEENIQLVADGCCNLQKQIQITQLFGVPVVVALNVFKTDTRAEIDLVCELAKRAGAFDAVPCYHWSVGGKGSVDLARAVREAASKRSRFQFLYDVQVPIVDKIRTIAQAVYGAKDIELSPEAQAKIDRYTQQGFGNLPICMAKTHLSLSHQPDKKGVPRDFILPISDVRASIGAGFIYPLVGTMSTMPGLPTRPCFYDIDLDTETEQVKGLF
Chain of Leucine-rich repeat-containing protein 15 (Homo sapiens) (Q8TF66 whole entry): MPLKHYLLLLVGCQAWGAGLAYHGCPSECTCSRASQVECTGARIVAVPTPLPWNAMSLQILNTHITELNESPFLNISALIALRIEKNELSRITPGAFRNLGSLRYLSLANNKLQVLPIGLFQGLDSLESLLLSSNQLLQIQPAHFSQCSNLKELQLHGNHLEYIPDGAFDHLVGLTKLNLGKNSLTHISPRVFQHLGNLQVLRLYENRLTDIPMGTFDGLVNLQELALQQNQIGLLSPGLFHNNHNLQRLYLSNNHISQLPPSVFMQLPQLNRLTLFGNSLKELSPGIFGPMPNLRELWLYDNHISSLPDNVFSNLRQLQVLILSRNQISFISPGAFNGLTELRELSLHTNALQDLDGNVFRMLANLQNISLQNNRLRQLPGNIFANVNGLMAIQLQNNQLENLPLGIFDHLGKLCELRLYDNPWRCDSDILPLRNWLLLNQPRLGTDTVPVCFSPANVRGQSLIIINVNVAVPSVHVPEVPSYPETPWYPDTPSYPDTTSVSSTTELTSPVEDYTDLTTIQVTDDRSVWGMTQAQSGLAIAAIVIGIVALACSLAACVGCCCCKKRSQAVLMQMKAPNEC
Chain of Protein NipSnap homolog 1 (Homo sapiens) (Q9BPW8 whole entry): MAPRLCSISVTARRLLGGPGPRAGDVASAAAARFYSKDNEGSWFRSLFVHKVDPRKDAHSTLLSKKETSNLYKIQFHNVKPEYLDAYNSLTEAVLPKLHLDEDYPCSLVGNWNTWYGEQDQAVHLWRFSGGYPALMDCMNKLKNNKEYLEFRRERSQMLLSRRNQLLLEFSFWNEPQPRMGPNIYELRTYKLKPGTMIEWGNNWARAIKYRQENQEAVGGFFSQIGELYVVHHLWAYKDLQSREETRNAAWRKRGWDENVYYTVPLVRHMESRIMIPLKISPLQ
Chain of Phosphoinositide 3-kinase regulatory subunit 4 (Homo sapiens) (Q99570 whole entry): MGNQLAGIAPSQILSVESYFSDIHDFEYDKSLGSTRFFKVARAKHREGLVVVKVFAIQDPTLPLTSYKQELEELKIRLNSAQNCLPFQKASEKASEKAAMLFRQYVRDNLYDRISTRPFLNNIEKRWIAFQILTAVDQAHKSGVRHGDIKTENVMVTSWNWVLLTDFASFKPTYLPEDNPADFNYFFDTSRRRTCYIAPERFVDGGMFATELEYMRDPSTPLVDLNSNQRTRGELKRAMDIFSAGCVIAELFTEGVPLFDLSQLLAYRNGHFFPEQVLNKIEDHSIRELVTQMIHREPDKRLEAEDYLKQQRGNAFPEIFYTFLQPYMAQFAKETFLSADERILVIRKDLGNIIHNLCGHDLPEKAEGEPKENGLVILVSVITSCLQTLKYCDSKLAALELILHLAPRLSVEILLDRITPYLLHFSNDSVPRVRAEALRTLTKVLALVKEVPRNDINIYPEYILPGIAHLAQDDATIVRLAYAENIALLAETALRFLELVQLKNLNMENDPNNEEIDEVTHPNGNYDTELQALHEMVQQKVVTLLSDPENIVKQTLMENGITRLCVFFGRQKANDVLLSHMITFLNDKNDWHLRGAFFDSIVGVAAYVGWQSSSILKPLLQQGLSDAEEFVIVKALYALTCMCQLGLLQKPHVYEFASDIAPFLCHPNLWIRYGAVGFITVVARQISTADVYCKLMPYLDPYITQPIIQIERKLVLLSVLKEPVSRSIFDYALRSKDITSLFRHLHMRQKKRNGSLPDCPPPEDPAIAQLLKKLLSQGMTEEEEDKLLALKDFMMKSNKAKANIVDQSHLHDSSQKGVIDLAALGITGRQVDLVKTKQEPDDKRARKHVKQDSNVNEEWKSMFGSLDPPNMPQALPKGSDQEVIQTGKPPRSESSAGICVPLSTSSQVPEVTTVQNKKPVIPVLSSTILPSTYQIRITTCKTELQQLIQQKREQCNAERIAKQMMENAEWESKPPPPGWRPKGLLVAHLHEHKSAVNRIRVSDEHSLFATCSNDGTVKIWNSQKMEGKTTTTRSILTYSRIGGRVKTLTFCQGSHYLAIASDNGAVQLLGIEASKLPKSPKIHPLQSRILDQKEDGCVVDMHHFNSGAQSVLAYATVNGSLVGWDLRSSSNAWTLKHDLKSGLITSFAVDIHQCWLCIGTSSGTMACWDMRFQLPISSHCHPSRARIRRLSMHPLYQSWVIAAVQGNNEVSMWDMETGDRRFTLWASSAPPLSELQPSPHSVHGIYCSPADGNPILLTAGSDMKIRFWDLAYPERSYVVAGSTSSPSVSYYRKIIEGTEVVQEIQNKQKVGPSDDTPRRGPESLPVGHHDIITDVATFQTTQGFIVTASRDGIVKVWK
Chain of Thioredoxin-related transmembrane protein 1 (Homo sapiens) (Q9H3N1 whole entry): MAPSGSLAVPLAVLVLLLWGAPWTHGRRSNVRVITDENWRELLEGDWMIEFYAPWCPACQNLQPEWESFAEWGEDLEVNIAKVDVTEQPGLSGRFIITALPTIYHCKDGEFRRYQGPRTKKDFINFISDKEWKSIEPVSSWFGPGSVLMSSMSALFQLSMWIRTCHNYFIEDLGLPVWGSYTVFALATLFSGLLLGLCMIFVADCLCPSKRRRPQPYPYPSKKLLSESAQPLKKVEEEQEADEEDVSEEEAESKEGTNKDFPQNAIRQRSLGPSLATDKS
Chain of Mast/stem cell growth factor receptor Kit (Homo sapiens) (P10721 whole entry, the tested form may be a part): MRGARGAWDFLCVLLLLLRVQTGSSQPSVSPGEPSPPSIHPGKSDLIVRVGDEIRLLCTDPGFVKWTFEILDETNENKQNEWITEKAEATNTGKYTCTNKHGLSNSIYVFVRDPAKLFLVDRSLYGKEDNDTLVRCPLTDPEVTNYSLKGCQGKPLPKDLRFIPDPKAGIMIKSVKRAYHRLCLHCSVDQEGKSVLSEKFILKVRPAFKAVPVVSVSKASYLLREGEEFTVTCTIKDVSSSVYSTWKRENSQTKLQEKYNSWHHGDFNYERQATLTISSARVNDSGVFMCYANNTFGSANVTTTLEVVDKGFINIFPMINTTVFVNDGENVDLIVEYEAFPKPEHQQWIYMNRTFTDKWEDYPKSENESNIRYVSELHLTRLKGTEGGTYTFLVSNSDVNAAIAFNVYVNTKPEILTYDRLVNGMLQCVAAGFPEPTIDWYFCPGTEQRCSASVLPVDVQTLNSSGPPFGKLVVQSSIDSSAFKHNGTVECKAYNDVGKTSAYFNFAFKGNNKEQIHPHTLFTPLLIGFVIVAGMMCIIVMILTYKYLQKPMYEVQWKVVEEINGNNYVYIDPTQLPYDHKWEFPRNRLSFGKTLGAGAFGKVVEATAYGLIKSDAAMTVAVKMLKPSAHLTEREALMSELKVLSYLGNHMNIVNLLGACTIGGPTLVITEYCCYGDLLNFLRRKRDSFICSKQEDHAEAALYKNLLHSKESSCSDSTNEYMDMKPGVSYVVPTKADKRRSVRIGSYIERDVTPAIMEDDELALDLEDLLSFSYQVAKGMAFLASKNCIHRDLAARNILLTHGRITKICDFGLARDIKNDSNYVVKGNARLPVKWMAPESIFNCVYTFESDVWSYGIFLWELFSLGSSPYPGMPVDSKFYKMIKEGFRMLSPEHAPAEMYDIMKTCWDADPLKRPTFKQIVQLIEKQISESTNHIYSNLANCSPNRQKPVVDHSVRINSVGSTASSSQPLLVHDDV
Chain of Prefoldin subunit 2 (Homo sapiens) (Q9UHV9 whole entry): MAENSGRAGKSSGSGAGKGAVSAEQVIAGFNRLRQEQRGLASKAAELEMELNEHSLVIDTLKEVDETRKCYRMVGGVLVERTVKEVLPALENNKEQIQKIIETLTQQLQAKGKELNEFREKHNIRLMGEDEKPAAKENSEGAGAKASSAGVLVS
Chain of Methylosome protein WDR77 (Homo sapiens) (Q9BQA1 whole entry): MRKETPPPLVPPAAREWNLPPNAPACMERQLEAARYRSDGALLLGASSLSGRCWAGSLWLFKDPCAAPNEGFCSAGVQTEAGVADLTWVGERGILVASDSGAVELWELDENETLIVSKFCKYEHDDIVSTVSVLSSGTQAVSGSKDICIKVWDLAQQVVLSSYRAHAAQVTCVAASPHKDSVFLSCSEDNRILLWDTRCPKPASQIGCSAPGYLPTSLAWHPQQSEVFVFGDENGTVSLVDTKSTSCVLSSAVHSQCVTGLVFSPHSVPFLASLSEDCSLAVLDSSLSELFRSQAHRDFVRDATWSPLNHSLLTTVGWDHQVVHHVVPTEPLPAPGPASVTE

Turning to `COc1cc(O)c2c(c1)/C=C/C[C@H](O)[C@H](O)C(=O)/C=C\C[C@H](C)OC2=O`, the Activity in experiment [1] stood at 0.6%.

Turning to `C=CC(=O)Nc1ccccc1Nc1nc(Nc2ccc(N3CCN(CCOCCOCCOCCNC(=O)CCCC[C@@H]4SC[C@@H]5NC(=O)N[C@@H]54)CC3)cc2)ncc1Cl`, the outcome in experiment [2], in [3], in experiment [4], in experiment [5], in experiment [6] and in [7] was Active. The result in experiment [8], in experiment [9], in [10], in experiment [11], in [12] and in experiment [13] was Active. The outcome (in experiment [14]; in experiment [15]; in experiment [16]; at Beclin-1 (Homo sapiens); in experiment [17]; in experiment [18]) was Active. The outcome in experiment [19] and in experiment [20] was Active.
